High-throughput results: PubChem, several laboratories
EBV gp42 inh: inhibitors of Epstein-Barr virus glycoprotein 42 | 220,000 tested, 0.42% active | Q1HVG2 | Fluorescence polarization binding assay, mP read-out | inhibition, % (tested at 21.74 µM); in the data active = inhibition above about 50%
NCF1 inh: inhibitors of human p47phox binding | inhibition, % at 24.7 µM | AID 1274 | p47phox/p22phox peptide binding, fluorescence polarization, 2 h | 220,000 tested, 0.53% active;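 note: 0% = p47phox with labelled peptide and 100% = labelled peptide alone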
eIF4E 4G PPI: blocks eIF4E binding to eIF4G. 220,000 tested, 0.37% active. inhibition, % at 21.7 µM. TR-FRET eIF4E-eIF4GI(517-606) binding, 2 h;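 note: 0% = full FRET control wells and 100% = background wells lacking eIF4GI fragment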
WT yeast gro inh: growth inhibition of WT yeast, mitochondrial fusion screen | AID 1362 | inhibition, % at 10 µM | mitochondrial fusion phenotypic screen, WT strain | 190,000 tested, 2.1% active; in the data active = inhibition above about 58%; tested in S. cerevisiae
14-3-3 Bad inh: disrupts binding of bovine 14-3-3 zeta to phospho-Bad peptide | TR-FRET 14-3-3zeta/Dy647-pBad peptide displacement, 1 h | inhibition, % at 21.7 µM | 220,000 tested, 0.71% active | AID 781;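 active = inhibition above about 70%, limit read from the data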;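 note: 0% = full 14-3-3 plus peptide FRET controls and 100% = background without 14-3-3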
Target sequence (P63103 whole entry, looked up): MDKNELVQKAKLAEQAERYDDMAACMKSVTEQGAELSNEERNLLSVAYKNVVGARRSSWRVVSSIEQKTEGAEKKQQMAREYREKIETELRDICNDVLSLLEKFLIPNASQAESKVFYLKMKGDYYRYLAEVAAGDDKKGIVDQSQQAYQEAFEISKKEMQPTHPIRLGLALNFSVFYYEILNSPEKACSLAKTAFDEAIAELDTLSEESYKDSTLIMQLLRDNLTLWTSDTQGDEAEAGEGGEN
RBBP9 inhibitor: blocks human serine hydrolase RBBP9; O75884; recombinant RBBP9, FP-Rh probe fluorescence polarization; inhibition, % at 7.94 µM; 220,000 tested, 0.2% active;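 active = inhibition above the campaign mean of all tested compounds plus 3 SD, cut at about 14% in these data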;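 note: plate controls were DMSO wells with RBBP9 for no effect and wells lacking RBBP9 protein for full effect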
Target sequence (O75884 whole entry, looked up): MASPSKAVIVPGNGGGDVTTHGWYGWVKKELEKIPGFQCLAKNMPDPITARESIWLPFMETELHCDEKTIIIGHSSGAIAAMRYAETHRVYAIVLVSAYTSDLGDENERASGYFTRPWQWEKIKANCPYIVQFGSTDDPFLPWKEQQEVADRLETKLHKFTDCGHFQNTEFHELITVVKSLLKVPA
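System: RBBP9 protein / Quantity: 2.5 µM RBBP9 dispensing solution, before mixing / Also added: Serine-hydrolase probe FP-Rh, 375 nM pre-mixing / Dosing: 7.94 µM single dose, 0.794% DMSO / Timing: enzyme-compound preincubation 30 min, then probe labeling 45 min, 25 °C / Signal: FP readout at 525/598 nm / Controls: DMSO-treated enzyme wells and wells lacking RBBP9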
Active calls of the source: *; [ ] = dose if it differs, or a comment. Only some compounds are listed: those with a hit (about 3.7% of all), similar ones and a draw of the others.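 Rule for the calls, unless noted: active = inhibition above about 30% (limit read from the data); inactive = the rest.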

For COc1ccc(CNCCC(c2ccc(F)cc2)c2ccc(OC(C)C)cc2)cc1OC (configuration not stated) the results were EBV gp42 inh -17, NCF1 inh 6, eIF4E 4G PPI -2, 14-3-3 Bad inh 4 and RBBP9 inhibitor -1.
For CCN(CC)CCOC(=O)c1ccc(NC(=O)c2cn(-c3ccccc3)nc2-c2cccs2)cc1 the results were EBV gp42 inh -3, NCF1 inh -29, eIF4E 4G PPI 9, WT yeast gro inh 90*, 14-3-3 Bad inh 2 and RBBP9 inhibitor -44.
Screening C=CCn1c(SCC(=O)c2[nH]c(C)c(C(=O)OC)c2C)nc2scc(-c3ccc(OC)c(OC)c3)c2c1=O returned EBV gp42 inh -14, NCF1 inh 36*, eIF4E 4G PPI 15, WT yeast gro inh -6, 14-3-3 Bad inh 96* and RBBP9 inhibitor 6.
For COC(=O)c1ccccc1NC(=O)c1cc([N+](=O)[O-])nn1Cc1ccccc1 the results were EBV gp42 inh -16, NCF1 inh -6, eIF4E 4G PPI 15, WT yeast gro inh -6, 14-3-3 Bad inh -2 and RBBP9 inhibitor -8.
CCNc1nc2cccnc2s1 was read as EBV gp42 inh -13, NCF1 inh 0, eIF4E 4G PPI -3, 14-3-3 Bad inh -6 and RBBP9 inhibitor -13.
CCC1=NN(C(=O)Cc2ccc([N+](=O)[O-])cc2)C(O)(C(F)(F)F)C1 (configuration not stated) was read as EBV gp42 inh -1, NCF1 inh -5, eIF4E 4G PPI -1, 14-3-3 Bad inh -3 and RBBP9 inhibitor 7.
For C=CCc1ccccc1OCC(O)CN(C(C)C)C(C)C (configuration not stated) the results were EBV gp42 inh -3, NCF1 inh 1, eIF4E 4G PPI 6, WT yeast gro inh -12, 14-3-3 Bad inh 71* and RBBP9 inhibitor -9.
Screening Cc1cc(NCc2ccccn2)ccc1Br returned EBV gp42 inh 1, NCF1 inh -11, eIF4E 4G PPI 5, WT yeast gro inh -5, 14-3-3 Bad inh 79* and RBBP9 inhibitor -1.
COc1ccc2c(c1)O[C@H](c1ccc3c(c1)OCO3)[C@@H](OC(=O)N[C@H](C)C1CCCCC1)C2=O was read as EBV gp42 inh 0, NCF1 inh 3, eIF4E 4G PPI 1, WT yeast gro inh 32, 14-3-3 Bad inh 92* and RBBP9 inhibitor -9.
`Fc1ccc(-c2cc3nc(-c4ccccc4)cc(N4CCOCC4)n3n2)cc1` gave EBV gp42 inh -4, NCF1 inh 5, eIF4E 4G PPI -3, 14-3-3 Bad inh 0 and RBBP9 inhibitor 2.
CCN1CCCC1CNCc1cccc(OC)c1OCc1ccc(F)cc1 (configuration not stated) was read as EBV gp42 inh -10, NCF1 inh 23, eIF4E 4G PPI -1, WT yeast gro inh -3, 14-3-3 Bad inh 77* and RBBP9 inhibitor -3.
CCN(CCNC(=O)c1cccc(N2CCCC2=O)c1)c1ccccc1 was read as EBV gp42 inh 2, NCF1 inh -8, eIF4E 4G PPI -4, WT yeast gro inh -5, 14-3-3 Bad inh -4 and RBBP9 inhibitor -5.
Screening CCCCOc1ccc(C2C3CN(C(=O)OCC)CC=C3C(C#N)=C(N)C2(C#N)C#N)cc1OC (configuration not stated) returned EBV gp42 inh -20, NCF1 inh -47, eIF4E 4G PPI -23, WT yeast gro inh 62*, 14-3-3 Bad inh -13 and RBBP9 inhibitor -10.
CCOc1ccc(-n2c(=O)c3sccc3n(Cc3ccc(C)cc3)c2=O)cc1 was read as EBV gp42 inh -6, NCF1 inh -3, eIF4E 4G PPI 0, WT yeast gro inh -7, 14-3-3 Bad inh -17 and RBBP9 inhibitor -3.
O=C(CCc1ccccc1)Nc1nnc(-c2ccc3c(c2)CCCC3)o1 was read as EBV gp42 inh -6, NCF1 inh -10, eIF4E 4G PPI 2, WT yeast gro inh 66*, 14-3-3 Bad inh 9 and RBBP9 inhibitor 4.
For O=c1[nH]c(CSc2nc3ccccc3s2)nc2ccccc12 the results were EBV gp42 inh 1, NCF1 inh -15, eIF4E 4G PPI -1, 14-3-3 Bad inh 1 and RBBP9 inhibitor -8.
Screening CSc1nc(N2CCN(CCO)CC2)c2sc3nc(-c4ccco4)c4c(c3c2n1)CCC4 returned WT yeast gro inh 93*.
`O=C(COc1ccccc1C(=O)c1cnn(-c2ccccc2)c1)Nc1ccccc1` gave EBV gp42 inh 5, NCF1 inh 2, eIF4E 4G PPI 0, WT yeast gro inh 40, 14-3-3 Bad inh 84*[fluorescence artefact?] and RBBP9 inhibitor -3.
